# Experimental data taken from ChEMBL document CHEMBL4118021, “Studies of TAK1-centered polypharmacology with novel covalent TAK1 inhibitors” (Bioorg Med Chem, 2017).
# Calls of active or inactive are those of the source. No cut-off for these calls is given here.
# Columns and labels:
# [1] = biological target: Activin receptor type-1 (Homo sapiens) (UniProt Q04771); assay: Inhibition of human ACVR1 (188 to 509 residues) expressed in bacterial expression system assessed as enzyme activity at 1 uM by KINOMEScan assay relative to control; set-up: scale not given: the % may be the effect or the level left
# Method in brief: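 In vitro ATP-site competition binding assay (KinomeScan) across a panel of 456 kinases. Compound was tested at 1 and 10 μM. The read-out is the binding inhibition score relative to control.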
# [2] = biological target: Serine/threonine-protein kinase 38 (Homo sapiens) (UniProt Q15208); assay: Inhibition of NDR1 in human SKCO1 cells at 1 uM after 4 hrs using biotin labeled DIKPDNLLLDSK probe by mass-spectrometric analysis relative to control; type: cell-based
# [3] = biological target: Receptor-interacting serine/threonine-protein kinase 4 (Homo sapiens) (UniProt P57078); assay: Inhibition of ANKRD3 in human SKCO1 cells at 1 uM after 4 hrs using biotin labeled TWLAIKCSPSLHVDDR probe by mass-spectrometric analysis relative to control; type: cell-based
# [4] = biological target: Tyrosine-protein kinase Fyn (Homo sapiens) (UniProt P06241); assay: Inhibition of FYN in human SKCO1 cells at 1 uM after 4 hrs using biotin labeled VAIKTLKPGTMSPESFLEEAQIMK probe by mass-spectrometric analysis relative to control; type: cell-based
# [5] = biological target: NUAK family SNF1-like kinase 2 (Homo sapiens) (UniProt Q9H093); assay: Inhibition of NuaK2 in human SKCO1 cells at 1 uM after 4 hrs using biotin labeled LVAIKSIR probe by mass-spectrometric analysis relative to control; type: cell-based
# [6] = biological target: E3 ubiquitin-protein ligase UBR4 (Homo sapiens) (UniProt Q5T4S7); assay: Binding affinity to UBR4 in human NCI-H23 cells at 1 uM by mass spectrometry based pull down assay; type: cell-based
# [7] = biological target: Splicing factor 3B subunit 3 (Homo sapiens) (UniProt Q15393); assay: Binding affinity to SF3B3 in human NCI-H358 cells at 1 uM by mass spectrometry based pull down assay; type: cell-based
# [8] = biological target: T1, Dual specificity mitogen-activated protein kinase kinase 7 (Homo sapiens) (UniProt O14733); assay: Binding affinity to MAP2K7 in human NCI-H358 cells at 1 uM by mass spectrometry based pull down assay; type: cell-based
# T1 sequence (whole entry): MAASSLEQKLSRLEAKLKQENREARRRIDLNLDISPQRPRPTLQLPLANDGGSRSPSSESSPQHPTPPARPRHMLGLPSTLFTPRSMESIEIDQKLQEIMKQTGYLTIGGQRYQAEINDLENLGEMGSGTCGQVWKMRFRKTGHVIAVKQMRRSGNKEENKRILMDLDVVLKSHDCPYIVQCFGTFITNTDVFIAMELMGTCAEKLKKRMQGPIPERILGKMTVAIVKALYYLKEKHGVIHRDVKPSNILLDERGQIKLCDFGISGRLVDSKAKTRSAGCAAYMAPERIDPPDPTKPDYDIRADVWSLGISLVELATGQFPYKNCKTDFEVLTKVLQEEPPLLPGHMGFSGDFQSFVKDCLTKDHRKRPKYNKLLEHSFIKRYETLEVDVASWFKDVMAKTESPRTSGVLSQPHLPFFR
# [9] = biological target: Coatomer subunit beta (Homo sapiens) (UniProt P53618); assay: Binding affinity to COPB1 in human NCI-H358 cells at 1 uM by mass spectrometry based pull down assay; type: cell-based
# [10] = biological target: Phosphoglycerate kinase 1 (Homo sapiens) (UniProt P00558); assay: Binding affinity to PGK1 in human NCI-H358 cells at 1 uM by mass spectrometry based pull down assay; type: cell-based
# Beclin-1 (Homo sapiens) = Beclin-1 (Homo sapiens) (UniProt Q14457); assay: Binding affinity to BECN1 in human NCI-H23 cells at 1 uM by mass spectrometry based pull down assay; type: cell-based
# [11] = biological target: Pyrroline-5-carboxylate reductase 1, mitochondrial (Homo sapiens) (UniProt P32322); assay: Binding affinity to PYCR1 in human NCI-H358 cells at 1 uM by mass spectrometry based pull down assay; type: cell-based
# [12] = biological target: Cyclin-dependent kinase 4 (Homo sapiens) (UniProt P11802); assay: Binding affinity to CDK4 in human NCI-H23 cells at 1 uM by mass spectrometry based pull down assay; type: cell-based
# [13] = biological target: T2, 80S Ribosome (Homo sapiens) (UniProt P08865+P42677+P62753+P15880+P23396+P61247+P62701+P22090+P46782+P62081+P62241+P46781+P46783+P62280+P25398+P62277+P62263+P62841+P62244+P62249+P08708+P62269+P39019+P60866+P63220+P62266+P62847+P62851+P62854+P62979+P62857+P62273+P62861+P39023+P36578+P46777+Q02878+P18124+P62424+P62917+P32969+P27635+P62906+P62913+P30050+P26373+P40429+P50914+P61313+P18621+Q07020+Q02543+P84098+P46778+P35268+P62829+P62750+P83731+P61254+P61353+P46776+P46779+P47914+P62888+P62899+P62910+P49207+P42766+P18077+Q9Y3U8+P83881+P61927+P61513+P63173+P62891+P62945+P05388+P05386); assay: Binding affinity to RPL10 in human NCI-H23 cells at 1 uM by mass spectrometry based pull down assay; type: cell-based
# [14] = biological target: T2, 80S Ribosome (Homo sapiens); assay: Binding affinity to RPL17 in human NCI-H358 cells at 1 uM by mass spectrometry based pull down assay; type: cell-based
# [15] = biological target: Thymidylate kinase (Homo sapiens) (UniProt P23919); assay: Binding affinity to DTYMK in human NCI-H23 cells at 1 uM by mass spectrometry based pull down assay; type: cell-based
# NCI-H23 = assay: Binding affinity to PSMA7 in human NCI-H23 cells at 1 uM by mass spectrometry based pull down assay; type: cell-based
# [16] = biological target: Arginine--tRNA ligase, cytoplasmic (Homo sapiens) (UniProt P54136); assay: Binding affinity to RARS in human NCI-H358 cells at 1 uM by mass spectrometry based pull down assay; type: cell-based
# [17] = biological target: MAP kinase-activated protein kinase 5 (Homo sapiens) (UniProt Q8IW41); assay: Binding affinity to MAPKAPK5 in human NCI-H358 cells at 1 uM by mass spectrometry based pull down assay; type: cell-based
# [18] = biological target: Pyruvate dehydrogenase E1 component subunit beta, mitochondrial (Homo sapiens) (UniProt P11177); assay: Binding affinity to PDHB in human NCI-H358 cells at 1 uM by mass spectrometry based pull down assay; type: cell-based
# [19] = biological target: T2, 80S Ribosome (Homo sapiens); assay: Binding affinity to RPL8 in human NCI-H23 cells at 1 uM by mass spectrometry based pull down assay; type: cell-based
# [20] = biological target: Dolichyl-diphosphooligosaccharide--protein glycosyltransferase subunit 1 (Homo sapiens) (UniProt P04843); assay: Binding affinity to RPN1 in human NCI-H23 cells at 1 uM by mass spectrometry based pull down assay; type: cell-based
# [21] = biological target: Serine/threonine-protein phosphatase 2A catalytic subunit beta isoform (Homo sapiens) (UniProt P62714); assay: Binding affinity to PPP2CB in human NCI-H358 cells at 1 uM by mass spectrometry based pull down assay; type: cell-based
# Serine/threonine-protein phosphatase 2A catalytic subunit beta isoform (Homo sapiens), sequence (P62714 whole entry, canonical isoform): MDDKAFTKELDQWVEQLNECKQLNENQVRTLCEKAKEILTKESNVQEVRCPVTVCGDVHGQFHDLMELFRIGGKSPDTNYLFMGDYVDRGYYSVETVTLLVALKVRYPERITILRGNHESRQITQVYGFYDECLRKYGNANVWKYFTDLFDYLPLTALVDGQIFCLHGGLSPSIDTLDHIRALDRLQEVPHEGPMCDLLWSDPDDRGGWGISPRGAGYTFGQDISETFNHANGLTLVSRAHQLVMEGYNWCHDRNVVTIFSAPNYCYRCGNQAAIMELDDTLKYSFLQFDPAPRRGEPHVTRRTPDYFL
# Cyclin-dependent kinase 4 (Homo sapiens), sequence (P11802 whole entry): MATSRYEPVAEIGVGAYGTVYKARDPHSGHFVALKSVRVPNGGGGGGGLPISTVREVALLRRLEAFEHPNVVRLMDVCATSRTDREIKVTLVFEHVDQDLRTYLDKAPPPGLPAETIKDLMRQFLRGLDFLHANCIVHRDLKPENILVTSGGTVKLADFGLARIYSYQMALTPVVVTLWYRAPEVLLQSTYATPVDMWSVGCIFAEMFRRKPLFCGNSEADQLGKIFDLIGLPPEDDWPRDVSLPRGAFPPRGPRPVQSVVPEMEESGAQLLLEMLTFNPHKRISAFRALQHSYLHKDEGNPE
# Activin receptor type-1 (Homo sapiens), sequence (Q04771 whole entry, the tested form may be a part): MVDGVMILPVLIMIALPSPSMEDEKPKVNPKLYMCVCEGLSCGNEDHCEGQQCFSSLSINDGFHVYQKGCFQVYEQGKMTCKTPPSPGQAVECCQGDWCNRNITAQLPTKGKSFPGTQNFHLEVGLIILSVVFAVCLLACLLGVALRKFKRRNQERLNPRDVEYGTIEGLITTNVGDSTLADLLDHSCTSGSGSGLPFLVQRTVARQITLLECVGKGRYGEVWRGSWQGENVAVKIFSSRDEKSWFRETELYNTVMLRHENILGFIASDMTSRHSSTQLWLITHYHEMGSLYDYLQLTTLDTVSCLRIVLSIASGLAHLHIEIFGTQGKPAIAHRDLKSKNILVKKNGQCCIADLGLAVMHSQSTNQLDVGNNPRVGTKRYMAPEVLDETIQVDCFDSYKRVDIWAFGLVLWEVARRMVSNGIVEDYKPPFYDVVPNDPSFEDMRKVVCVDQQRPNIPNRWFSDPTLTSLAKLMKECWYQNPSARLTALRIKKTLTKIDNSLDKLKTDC
# Dolichyl-diphosphooligosaccharide--protein glycosyltransferase subunit 1 (Homo sapiens), sequence (P04843 whole entry, canonical isoform): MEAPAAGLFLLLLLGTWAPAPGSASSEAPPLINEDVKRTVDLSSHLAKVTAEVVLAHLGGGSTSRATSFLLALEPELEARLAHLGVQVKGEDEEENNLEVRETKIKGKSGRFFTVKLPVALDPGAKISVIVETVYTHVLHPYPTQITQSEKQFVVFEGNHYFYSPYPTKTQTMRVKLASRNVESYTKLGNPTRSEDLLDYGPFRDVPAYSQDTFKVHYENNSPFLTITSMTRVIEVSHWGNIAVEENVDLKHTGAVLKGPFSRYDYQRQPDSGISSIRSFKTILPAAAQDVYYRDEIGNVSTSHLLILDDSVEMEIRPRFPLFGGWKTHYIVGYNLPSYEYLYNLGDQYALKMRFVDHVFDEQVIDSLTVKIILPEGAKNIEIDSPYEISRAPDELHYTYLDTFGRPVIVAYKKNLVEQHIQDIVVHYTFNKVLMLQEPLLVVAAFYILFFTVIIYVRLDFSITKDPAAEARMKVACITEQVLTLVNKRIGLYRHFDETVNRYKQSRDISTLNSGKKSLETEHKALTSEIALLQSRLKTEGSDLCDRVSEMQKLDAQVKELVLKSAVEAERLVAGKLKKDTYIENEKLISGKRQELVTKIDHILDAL
# Thymidylate kinase (Homo sapiens), sequence (P23919 whole entry): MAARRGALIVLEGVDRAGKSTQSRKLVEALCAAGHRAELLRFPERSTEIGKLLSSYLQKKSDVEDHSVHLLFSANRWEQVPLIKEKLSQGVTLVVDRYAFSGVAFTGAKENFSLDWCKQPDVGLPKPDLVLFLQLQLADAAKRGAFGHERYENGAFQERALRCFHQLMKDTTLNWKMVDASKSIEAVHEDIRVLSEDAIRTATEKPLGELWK
# Pyrroline-5-carboxylate reductase 1, mitochondrial (Homo sapiens), sequence (P32322 whole entry): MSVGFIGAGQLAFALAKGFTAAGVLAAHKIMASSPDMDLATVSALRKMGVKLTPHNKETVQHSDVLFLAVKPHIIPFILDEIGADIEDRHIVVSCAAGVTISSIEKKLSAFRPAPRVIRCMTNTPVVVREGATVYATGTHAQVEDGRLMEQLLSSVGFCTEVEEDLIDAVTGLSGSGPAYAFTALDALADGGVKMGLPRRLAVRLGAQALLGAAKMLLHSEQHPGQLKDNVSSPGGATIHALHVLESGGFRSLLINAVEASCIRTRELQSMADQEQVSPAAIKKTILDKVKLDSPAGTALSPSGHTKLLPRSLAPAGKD
# Tyrosine-protein kinase Fyn (Homo sapiens), sequence (P06241 2-537 limits assumed): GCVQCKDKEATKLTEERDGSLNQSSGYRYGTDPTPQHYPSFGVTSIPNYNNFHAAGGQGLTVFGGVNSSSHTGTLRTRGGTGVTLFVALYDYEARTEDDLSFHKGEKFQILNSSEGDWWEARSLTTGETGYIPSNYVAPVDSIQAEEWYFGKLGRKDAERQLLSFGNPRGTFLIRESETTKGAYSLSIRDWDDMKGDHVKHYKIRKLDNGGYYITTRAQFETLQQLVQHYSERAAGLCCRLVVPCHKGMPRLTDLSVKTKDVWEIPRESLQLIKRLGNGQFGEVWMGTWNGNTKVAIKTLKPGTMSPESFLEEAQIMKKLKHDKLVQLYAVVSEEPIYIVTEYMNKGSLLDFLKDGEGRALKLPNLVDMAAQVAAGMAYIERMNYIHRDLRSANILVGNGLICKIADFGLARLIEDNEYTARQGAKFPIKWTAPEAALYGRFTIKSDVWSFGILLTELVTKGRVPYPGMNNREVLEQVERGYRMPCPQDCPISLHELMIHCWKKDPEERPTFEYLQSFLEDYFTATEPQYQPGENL
# Receptor-interacting serine/threonine-protein kinase 4 (Homo sapiens), sequence (P57078 whole entry): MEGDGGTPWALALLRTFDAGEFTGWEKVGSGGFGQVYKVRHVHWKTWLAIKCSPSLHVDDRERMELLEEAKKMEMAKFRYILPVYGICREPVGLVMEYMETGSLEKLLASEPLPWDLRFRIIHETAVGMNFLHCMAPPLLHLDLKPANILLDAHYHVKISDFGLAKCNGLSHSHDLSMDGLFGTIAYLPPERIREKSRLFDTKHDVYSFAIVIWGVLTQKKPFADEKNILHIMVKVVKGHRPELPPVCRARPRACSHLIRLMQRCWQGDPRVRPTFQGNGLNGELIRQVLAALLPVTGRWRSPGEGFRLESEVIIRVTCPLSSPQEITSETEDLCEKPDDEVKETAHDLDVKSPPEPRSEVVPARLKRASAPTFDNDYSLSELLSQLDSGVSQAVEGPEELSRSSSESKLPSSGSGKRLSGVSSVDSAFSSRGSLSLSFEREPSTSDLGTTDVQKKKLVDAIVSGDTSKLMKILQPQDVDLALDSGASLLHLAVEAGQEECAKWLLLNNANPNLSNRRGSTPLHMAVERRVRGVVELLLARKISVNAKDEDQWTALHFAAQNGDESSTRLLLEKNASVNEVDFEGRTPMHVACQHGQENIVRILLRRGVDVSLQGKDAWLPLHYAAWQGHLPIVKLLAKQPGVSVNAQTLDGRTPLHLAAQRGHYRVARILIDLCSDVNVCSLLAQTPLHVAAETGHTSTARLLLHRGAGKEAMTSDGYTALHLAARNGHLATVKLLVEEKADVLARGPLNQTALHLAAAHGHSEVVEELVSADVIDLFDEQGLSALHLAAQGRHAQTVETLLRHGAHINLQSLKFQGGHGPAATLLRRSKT
# Coatomer subunit beta (Homo sapiens), sequence (P53618 whole entry): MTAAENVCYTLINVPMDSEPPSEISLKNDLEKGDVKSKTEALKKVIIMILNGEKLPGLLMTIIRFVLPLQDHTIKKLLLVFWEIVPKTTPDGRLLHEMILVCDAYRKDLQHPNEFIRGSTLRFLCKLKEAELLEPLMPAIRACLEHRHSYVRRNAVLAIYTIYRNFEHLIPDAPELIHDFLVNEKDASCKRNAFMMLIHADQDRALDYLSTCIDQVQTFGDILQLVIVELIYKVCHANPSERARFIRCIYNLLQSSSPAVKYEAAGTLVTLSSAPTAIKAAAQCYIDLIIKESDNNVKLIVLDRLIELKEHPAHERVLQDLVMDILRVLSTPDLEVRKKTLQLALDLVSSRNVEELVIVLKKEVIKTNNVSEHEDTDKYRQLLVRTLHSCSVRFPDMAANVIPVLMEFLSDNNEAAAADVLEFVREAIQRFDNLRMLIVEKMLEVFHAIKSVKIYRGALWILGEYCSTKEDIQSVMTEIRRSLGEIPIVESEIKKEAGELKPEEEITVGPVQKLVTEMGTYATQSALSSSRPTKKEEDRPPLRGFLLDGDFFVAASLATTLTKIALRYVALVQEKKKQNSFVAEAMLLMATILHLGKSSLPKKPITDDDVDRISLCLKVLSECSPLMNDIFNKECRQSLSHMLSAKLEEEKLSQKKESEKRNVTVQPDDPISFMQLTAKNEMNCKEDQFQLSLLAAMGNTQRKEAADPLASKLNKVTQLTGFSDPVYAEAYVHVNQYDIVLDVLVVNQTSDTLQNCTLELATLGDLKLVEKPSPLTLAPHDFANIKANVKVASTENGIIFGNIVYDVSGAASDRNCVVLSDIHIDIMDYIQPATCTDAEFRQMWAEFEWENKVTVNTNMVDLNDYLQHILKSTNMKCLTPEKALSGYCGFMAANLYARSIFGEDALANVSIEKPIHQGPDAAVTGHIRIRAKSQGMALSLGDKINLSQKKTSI
# Pyruvate dehydrogenase E1 component subunit beta, mitochondrial (Homo sapiens), sequence (P11177 whole entry): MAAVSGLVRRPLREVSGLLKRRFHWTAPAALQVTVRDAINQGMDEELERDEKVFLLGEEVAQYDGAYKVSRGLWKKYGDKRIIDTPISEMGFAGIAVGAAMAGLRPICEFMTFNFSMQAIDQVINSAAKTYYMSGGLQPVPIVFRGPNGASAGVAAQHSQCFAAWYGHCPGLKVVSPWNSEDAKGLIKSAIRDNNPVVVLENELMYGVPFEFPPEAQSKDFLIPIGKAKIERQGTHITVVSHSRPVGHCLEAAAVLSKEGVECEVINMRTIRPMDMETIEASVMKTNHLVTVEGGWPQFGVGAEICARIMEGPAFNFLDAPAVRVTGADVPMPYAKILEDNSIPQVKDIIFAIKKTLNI
smiles,measurement,setting,value
COc1cc(O)c2c(c1)/C=C/C[C@H](O)[C@H](O)C(=O)/C=C\C[C@H](C)OC2=O,Activity,[1],21%
C=CC(=O)Nc1ccccc1Nc1nc(Nc2ccc(N3CCN(C)CC3)cc2)ncc1Cl,inhibition,[2],-4.9%
same,inhibition,[3],-0.1%
same,inhibition,[4],8.3%
same,inhibition,[5],53.3%
C=CC(=O)Nc1ccccc1Nc1nc(Nc2ccc(N3CCN(CCOCCOCCOCCNC(=O)CCCC[C@@H]4SC[C@@H]5NC(=O)N[C@@H]54)CC3)cc2)ncc1Cl,Activity,[6],Active
same,Activity,[7],Active
same,Activity,[8],Active
same,Activity,[9],Active
same,Activity,[10],Active
same,Activity,Beclin-1 (Homo sapiens),Active
same,Activity,[11],Active
same,Activity,[12],Active
same,Activity,[13],Active
same,Activity,[14],Active
same,Activity,[15],Active
same,Activity,NCI-H23,Active
same,Activity,[16],Active
same,Activity,[17],Active
same,Activity,[18],Active
same,Activity,[19],Active
same,Activity,[20],Active
same,Activity,[21],Active
